{"data": "Measured values from different studies", "target": "Calcium/calmodulin-dependent protein kinase type 1B (PNCK, Homo sapiens, UniProt Q6P2M8)"}
{"Compound": "Cc1sc(C(=O)NC2COC2)cc1-n1cc(NC(=O)Nc2c(F)cccc2Cl)cn1", "observed": "enzyme activity", "action": "inhibitor", "tested at": "10 µM", "endpoint": "remaining activity", "result": "74.1%"}
{"Compound": "CCc1ccccc1C(=O)Nc1n[nH]c2c(C)c(F)c(C3C(C#N)=C(C)N(C)C(C)=C3C#N)cc12", "observed": "cell-free assay", "method": "competition with immobilised ligand", "tested at": "1 µM", "endpoint": "remaining binding", "result": "100%"}
{"Compound": "O=C(Nc1cnn(-c2csc(C(=O)NC3COC3)c2)c1)Nc1ccccc1Cl", "observed": "enzyme activity", "action": "inhibitor", "tested at": "5 µM", "endpoint": "remaining activity", "result": "92.1%"}
{"Compound": "Nc1ncnc2occ(-c3ccc(NC(=O)Nc4cc(C(F)(F)F)ccc4F)cc3)c12", "observed": "cell-free assay", "tested at": "20 µM", "endpoint": "remaining signal", "result": "0.5%"}
{"Compound": "Cc1ccc(C(=O)Nc2ccc(CN3CCN(C)CC3)c(C(F)(F)F)c2)cc1C#Cc1cnc2cccnn12", "observed": "cell-free assay", "tested at": "23.5 nM", "endpoint": "remaining signal", "result": "89%"}
{"Compound": "CC(C)(O)[C@H]1CC[C@H](Nc2ccc3ncc(-c4cccc(C(F)(F)F)c4)n3n2)CC1", "observed": "enzyme activity", "action": "inhibitor", "tested at": "1 µM", "endpoint": "remaining activity", "result": "100%"}
{"Compound": "N#CCCc1ccc2c(c1)-c1[nH]c3ccc([N+](=O)[O-])cc3c1CC(=O)N2", "observed": "cell-free assay", "tested at": "0.5 µM", "endpoint": "remaining signal", "result": "107%"}
{"Compound": "COc1cc(Cl)c(C(=O)N[C@@H](CN[C@H]2CC[C@@H](N)CC2)Cc2ccc(C#N)cc2)cc1-c1ccc(CN[C@H](C)c2ccc(C)cc2)o1", "observed": "enzyme activity", "action": "inhibitor", "tested at": "1 µM", "endpoint": "remaining activity", "result": "98%"}
{"Compound": "CN(CCCC(F)(F)F)c1nccc(-c2cnn3ncccc23)n1", "observed": "binding", "tested at": "1 µM", "endpoint": "remaining binding", "result": "100%"}
{"Compound": "CN([C@@H]1CCc2c(CC(=O)O)c3ccccc3n2C1)S(=O)(=O)c1ccc(F)cc1", "observed": "cell-free assay", "method": "competition with immobilised ligand", "tested at": "1 µM", "endpoint": "remaining binding", "result": "87%"}
{"Compound": "CN1CC(Oc2cnc(C#N)cc2-c2ccn3nc(NC(=O)C4CC4)cc3c2)C1", "observed": "enzyme activity", "action": "inhibitor", "tested at": "1 µM", "endpoint": "inhibition", "result": "-21%"}
